Measurements published in paper PMC3228909 (Journal of medicinal chemistry, 2011).
Where “and” joins values, the source holds several entries; their conditions need not be identical. Identical values can stand only once. Like-named read-outs stand apart in the source and are kept apart here.

Key:
[1] = biological target: Aβ plaques in postmortem AD brain homogenates (Homo sapiens, UniProt P05067); format: binding
[2] = biological target: Aβ plaques in CAA brain sections (Homo sapiens, UniProt P05067); assay: Thioflavin S fluorescent staining of neighboring CAA occipital brain sections
How it was run: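 Brain sections fixed in 10% neutral buffered formalin for 1 hr. Autofluorescence quenched with 0.05% KMnO4, then bleached in 0.2% K2S2O5/0.2% oxalic acid. Stained 3–5 min with 0.025% thioflavin S in 40% ethanol, differentiated in 50% ethanol. Imaged by fluorescence microscopy with a CCD digital camera.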

[3] = biological target: Aβ plaques in postmortem human brain sections (Homo sapiens, UniProt P05067); assay: In vitro autoradiography of postmortem human brain sections; format: binding
How it was run: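 Frozen postmortem brains (confirmed CAA, AD, control) cut at 20 µm. Sections incubated 1 h with the 18F-labelled test compound in 40% ethanol. Washes: saturated Li2CO3 in 40% ethanol (2 min, twice), then 40% ethanol (2 min, once), then a 30 s water rinse. Dried sections exposed to film for 12–18 h; developed images digitized.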

[4] = normal mice, iv, cited from earlier work

Aβ plaques in postmortem AD brain homogenates, sequence (P05067 672-711 limits assumed): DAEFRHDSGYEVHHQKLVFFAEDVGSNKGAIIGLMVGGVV
Aβ plaques in postmortem human brain sections, sequence (P05067 672-711 limits assumed): as above
Aβ plaques in CAA brain sections, sequence (P05067 672-711 limits assumed): as above

Compound: CNc1ccc(/C=C/c2ccc(OCCOCCOCCOCCOCCOCCOCC(COCCOCCOCCOCCOCCOCCOc3ccc(/C=C/c4ccc(NC)cc4)cn3)OCCF)nc2)cc1 [Compound 8c]
- Ki [1]: 7.71 nM

Compound: CNc1ccc(/C=C/c2ccc(OCCOCCOCCOCCOCCOCC(COCCOCCOCCOCCOCCOc3ccc(/C=C/c4ccc(NC)cc4)cn3)OCCF)nc2)cc1 [Compound 8b]
- Ki [1]: 3.24 nM

Compound: thioflavin S
- Fluorescent staining of brain sections compared with [18F]8a autoradiography [2]: same labeling of the major blood vessels

Compound: CNc1ccc(/C=C/c2ccc(OCCOCCOCC[18F])nc2)cc1 [[^18F]5, [^18F]florbetapir f 18]
- Autoradiographic labeling of brain sections ([3]; AD brain sections): labeled intensely
- Autoradiographic labeling of brain sections ([3]; healthy control (HC) brain sections): very low labeling
- Biodistribution, Blood ([4]; 2 min post injection): 3.14 ± 0.69 % dose/gram
- Biodistribution, Bone ([4]; 2 min post injection): 1.43 ± 0.09 % dose/gram
- Biodistribution, Brain (brain uptake) ([4]; 2 min post injection): 7.8 % dose/gram and 7.77 ± 1.70 % dose/gram
- Biodistribution, Kidney ([4]; 2 min post injection): 10.9 ± 2.63 % dose/gram
- Biodistribution, Liver ([4]; 2 min post injection): 21.5 ± 1.07 % dose/gram
- Biodistribution, Muscle ([4]; 2 min post injection): 1.06 ± 0.39 % dose/gram
- Biodistribution, Blood ([4]; 30 min post injection): 2.80 ± 0.44 % dose/gram
- Biodistribution, Bone ([4]; 30 min post injection): 1.22 ± 0.17 % dose/gram
- Biodistribution, Brain ([4]; 30 min post injection): 1.59 ± 0.22 % dose/gram
- Biodistribution, Kidney ([4]; 30 min post injection): 6.31 ± 0.58 % dose/gram
- Biodistribution, Liver ([4]; 30 min post injection): 12.9 ± 0.72 % dose/gram
- Biodistribution, Muscle ([4]; 30 min post injection): 1.78 ± 0.34 % dose/gram
